Screening data (PubChem)
MEKK2 mut-MEK5: signal of MEK5 binding to mutant human MEKK2 PB1 domain | percent response, % at 10 µM | bead flow cytometry, Alexa488-MEK5 binding to MEKK2 mutant | actives 0.35% (n = 290,000); in the data active = percent response above about 24%, passing the limit was not always enough
UBC13 inh: human UBC13 polyubiquitination inhibition; inhibition, % at 20 µM; actives 0.47% (n = 330,000); UBC13 polyubiquitin chain formation, TR-FRET; in the data active = inhibition above about 45%, passing the limit was not always enough; inconclusive = no clear call, values can overlap the other calls
Target sequence (P61088 whole entry, looked up): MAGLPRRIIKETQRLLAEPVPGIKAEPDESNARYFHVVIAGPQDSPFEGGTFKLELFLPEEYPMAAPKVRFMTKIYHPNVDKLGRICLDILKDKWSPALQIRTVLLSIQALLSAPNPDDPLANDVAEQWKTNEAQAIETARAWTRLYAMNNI
UCH37 DUB inh: blocks the human deubiquitinase UCH37. Q9Y5K5. inhibition, % (test concentration not listed). actives 0.33% (n = 330,000). purified proteasome/UCH37, Ub-AMC cleavage fluorescence;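 active = mean inhibition over replicate wells above about 20%, limit read from the data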;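 also: 0% = compound-free wells with enzyme and 100% = wells lacking proteasome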
Target sequence (Q9Y5K5 whole entry, looked up): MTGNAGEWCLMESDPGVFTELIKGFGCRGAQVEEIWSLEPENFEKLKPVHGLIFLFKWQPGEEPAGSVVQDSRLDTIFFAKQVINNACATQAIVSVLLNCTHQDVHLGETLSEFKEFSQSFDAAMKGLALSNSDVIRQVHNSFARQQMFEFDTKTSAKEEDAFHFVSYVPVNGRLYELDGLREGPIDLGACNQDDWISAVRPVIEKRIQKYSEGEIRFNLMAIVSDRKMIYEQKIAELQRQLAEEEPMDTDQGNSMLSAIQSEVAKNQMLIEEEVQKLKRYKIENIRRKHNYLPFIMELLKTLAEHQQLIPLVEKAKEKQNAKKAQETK
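Schedule: 30 min plus 25 min, room temperature / Material: human UCH37 within purified proteasomes / Technique: AMC fluorescence intensity at 355/460 nm / Buffer or medium: pH 7.4 Tris-HCl (50 mM) with ovalbumin, ATP-MgCl2, DTT / Controls: wells without proteasome as full block, compound-free enzyme plus substrate as uninhibited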
MEKK3 PB1 HTS: raises or lowers MEK5 binding to the human MEKK3 PB1 domain. actives 1.4% (n = 290,000). bead-based flow cytometry, Alexa488-MEK5 binding to MEKK3; actives lie on both sides; 0 = blocked by unlabeled MEK5, 100 = vehicle. Q99759. AID 1529. binding response (% of control), % at 10 µM;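 active = binding response more than 3 SD above or below the average of its plate-row segment, actives on both sides; inconclusive = wells at one plate position flagged as instrument error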;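 also: Alexa488 bead fluorescence after subtracting the streptavidin-only scavenger bead signal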
Apaf-1 inh: human Apaf-1 inhibition; reconstituted apoptosome caspase-3 activity, DEVD-Rh110 fluorescence; inhibition, % at 20 µM; actives 0.71% (n = 330,000); active = inhibition of at least 40% at 20 µM;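 also: plate controls were DMSO wells for no effect and DEVD-CHO caspase inhibitor wells for full effect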
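Material: reconstituted apoptosome with Apaf-1, cytochrome c, caspase-9, procaspase-3, dATP. Technique: Rh110 fluorescence intensity. Buffer or medium: pH 7.5 Hepes buffer with CHAPS, BSA, DTT. Times: 30 min plus 50 min, RT.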
MEKK2wt PB1 HTS: raises or lowers MEK5 binding to wildtype human MEKK2 PB1 domain; Q9Y2U5; bead flow cytometry, Alexa488-MEK5 binding to MEKK2 WT; actives lie on both sides; binding response (% of control), % at 10 µM; actives 1.1% (n = 290,000); AID 1531; in the data active = binding response below about 67% or above about 130%; inconclusive = no clear call, values can overlap the other calls; inactive = in between
MEKK2wt confirm: raises or lowers MEK5 binding to wildtype human MEKK2, retest. actives 2.4% (n = 5,900). binding response (% of control), % at 10 µM. bead flow cytometry, Alexa488-MEK5 binding to MEKK2 WT; actives lie on both sides. AID 1892. shares compounds with MEKK3 PB1 HTS; in the data active = binding response below about 16% or above about 210%; inactive = in between
MEKK2mut confirm: signal of MEK5 binding to mutant human MEKK2, retest. percent response, % at 10 µM. shares compounds with MEKK3 PB1 HTS. bead flow cytometry, Alexa488-MEK5 binding to MEKK2 mutant. actives 2% (n = 5,900); in the data active = percent response mostly above about 71%, no sharp cut-off; inactive = mostly below about 38%;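 also: higher means compound restores mutant binding toward wildtype level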
MEKK3-MEK5 inh: MEKK3-MEK5 PB1 inhibition, single concentration confirmation. AID 1894. bead flow cytometry, Alexa488-MEK5 binding to MEKK3; hits give low values. actives 1.8% (n = 5,900). binding response (% of control), % at 10 µM. shares compounds with MEKK3 PB1 HTS;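 active = binding response below 72% of control, or above a set upper limit, though filed actives all read lower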;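 also: 100% = DMSO only wells and 0% = binding blocked by excess unlabeled MEK5; lower values mean stronger disruption of MEK5 binding to MEKK3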
An asterisk follows results filed as active; i = inactive; ? = inconclusive; . = no result shown; ! = not active in a repeat; [ ] = remark or other dose. In the library only some 3% were active in any assay of this set; here they are far more common.

SMILES	MEKK2 mut-MEK5	UBC13 inh	UCH37 DUB inh	MEKK3 PB1 HTS	Apaf-1 inh	MEKK2wt PB1 HTS	MEKK2wt confirm	MEKK2mut confirm	MEKK3-MEK5 inh
O=C(O)/C=C\c1cn(-c2ccccc2)nc1-c1cc2ccccc2o1	0	-8	-194	104	13	100	.	.	.
CN1CCN(C(=O)CSc2ccc(Cl)cc2)CC1	-13	1	2	75*[inhibitor]	-1	71	97	-5	99
CCc1nc(C)ccc1OC(=O)C12CC3CC(CC(C3)C1)C2	3	11	0	106	10	138*	92	-10	94
CCC(c1nnnn1Cc1ccc2c(c1)OCO2)N1CCN(CC)CC1 (centres undefined)	5	-6	3	131*	-10	122	99	1	102
CC(C)(C)c1cc[n+](C2=C([O-])c3ccccc3C(=O)/C2=N\S(=O)(=O)c2ccccc2)cc1	2	-84	10	100	9	101	.	.	.
COc1ccc(C(C(=O)NC2CCCCC2)N(CC2CCCO2)C(=O)C2COc3ccccc3O2)cc1OC (centres undefined)	7	-6	5	129*	28	104	100	8	102
O=C(/C(=C(\[O-])c1ccccc1)[n+]1ccc2ccccc2c1)c1ccccc1	4	.	3	128*	.	102	102	1	104
CC(C)CCNC(=O)C(=O)NCCC1=CCCCC1	2	-4	2	105	12	109	.	.	.
COC(=O)c1ccc(C)c(-n2c(C)cc(C=O)c2C)c1	0	1	0	150*	-1	112	97	1	95
CCS(=O)(=O)NCc1cn2ccsc2n1	3	5	6	99	-9	101	.	.	.
O=C(O)c1cccc(-n2cccc2/C=C2/NC(=O)N(c3cccc(Cl)c3)C2=O)c1	-6	-15	8	99	-4	94	.	.	.
CCN(C(=O)COC(=O)/C=C/c1cccc([N+](=O)[O-])c1)c1ccccc1	.	0	2	.	-10	.	.	.	.
Cc1ccc(NC(=O)c2ccncc2)cc1[N+](=O)[O-]	0	-9	3	152*	0	105	104	6	107
Cc1cccc(N2CCN(C(=O)c3cc(S(=O)(=O)N4CCCC4)cn3C)CC2)c1C	2	-2	1	100	17	100	.	.	.
CCOC(=O)N1CCN(C(=O)c2ccc3c(=O)n(CCc4ccccc4)c(=O)[nH]c3c2)CC1	9	-3	2	125*	13	125	102	0	104
O=C1c2ccccc2C(=O)N1CCc1ccccc1	.	-1	7	.	-20	.	.	.	.
O=C1Nc2ccccc2C(O)(C(=O)NCc2ccc3c(c2)OCO3)N1c1ccccc1 (centres undefined)	3	-1	2	106	-9	110	.	.	.
Cc1[nH]c2ccc(F)cc2c(=O)c1SC(F)(F)C(F)F	6	7	2	102	-11	105	.	.	.
O=[N+]([O-])c1ccc(N2CCNCC2)cc1Sc1nc2ccccc2[nH]1	19	3	10	104	-3	144*	107	-1	102
COc1cc(/C=C2/NC(=O)N(c3cccc(Cl)c3)C2=O)ccc1O	-10	-15	2	93	14	84	.	.	.
Cc1cc(C=NNC(=O)COc2cccc3cccnc23)c(C)n1-c1ccc(Br)cc1	.	.	1	.	.	.	.	.	.
COc1ccc([N+](=O)[O-])cc1NC1C2CC3CC(C2)CC1C3 (centres undefined)	3	2	5	112	i	103	.	.	.
COC(=O)c1ccc(C(=O)OC)c(NC(=O)COC(=O)c2ccc(OC)c(OC)c2OC)c1	13	1	5	101	6	116	.	.	.
CCc1cccc(C)c1NC(=S)NCC(c1cccnc1)N1CCOCC1 (centres undefined)	0	8	0	144*	-2	106	100	0	103
CC(C1CC1)N(Cc1ccccc1)C(=O)NC(=O)c1ccc(F)cc1 (centres undefined)	-2	-5	1	102	6	100	.	.	.
SMILES	MEKK2 mut-MEK5	UBC13 inh	UCH37 DUB inh	MEKK3 PB1 HTS	Apaf-1 inh	MEKK2wt PB1 HTS	MEKK2wt confirm	MEKK2mut confirm	MEKK3-MEK5 inh
O=C(NNC1CC(=O)N(c2ccc(Cl)cc2)C1=O)c1ccccc1Cl (centres undefined)	-5	-7	2	98	6	96	.	.	.
Cc1cccnc1NC(=O)C1CCN(S(=O)(=O)c2ccc3c(c2)CCC(=O)N3)CC1	2	-5	1	101	11	101	.	.	.
O=C(O)CN1CCCCCC1=O	-14	4	4	94	-20	80	.	.	.
Cc1nn(C)c(C)c1NC(=O)CSc1nc(Cc2ccccc2)nc2c1cnn2-c1ccccc1	-9	8	7	74*[inhibitor]	3	81	101	3	100
Fc1ccc(C(c2ccc(F)cc2)N2CCN(C/C=C/c3ccccc3)CC2)cc1	26*!	26	4	113	32	210*!	184	39	110
CCOC(=O)c1sc2ccccc2c1NC(=O)c1coc2ccccc2c1=O	-1	-8	1	139*	21	96	101	-1	102
CCCCN(C(=O)Nc1ccc(OCC)cc1)C1CCN(C(C)=O)CC1	-3	-10	4	93	4	-1.0*[inhibitor]	101	3	98
CC(C)C(=O)Nc1ccc(N2CCCC2)c(Cl)c1	3	4	-1	151*	4	123	102	-1	99
Cc1nnc(NN)n(N)c1=O	4	-4	5	105	-13	100	.	.	.
COCCNC(=O)C1=NOC(Cn2cc(C#N)c(=O)n(C)c2=O)C1 (centres undefined)	6	3	1	145*	-5	129	100	4	108
COc1ccc(CCN2C(=O)C(Oc3ccccc3C)C2c2ccc3c(c2)OCO3)cc1 (centres undefined)	1	-9	4	156*	18	109	93	-10	98
Cc1cc[n+](C(C)C(=O)c2ccc(-c3ccccc3)cc2)cc1 (centres undefined)	29	4	-2	106	15	152*	101	-2	97
COc1ccc(-c2nnc(OCc3ccccc3)c3ccccc23)cc1	0	-5	-1	129*	8	104	110	9	110
Cc1ccc(NC(=O)c2cnc(SCC(=O)c3ccccc3)n(C)c2=O)cc1	.	?	i	.	8	.	.	.	.
CCOC(=O)/C(C#N)=C\c1c(OCC)n(CC)c2ccccc12	1	7	-12	134*	8	109	104	1	106
